Source: ChEMBL document CHEMBL1149833, “Lignans from Kadsura angustifolia” (J Nat Prod, 2008)

Assays:
[1] = Cytotoxicity against human C8166 cells by MTT assay; format: cell-based
In short: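 MTT viability assay on C8166 cells, reported as CC50. It was run in parallel with the HIV-1 cytopathic-effect assay, with AZT as positive control.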

[2] = system: Human immunodeficiency virus 1; assay: Antiviral activity against HIV1 in human C8166 cells assessed as prevention of virus-induced cytopathic effect; format: functional, organism-based; settings: Human immunodeficiency virus 1, C8166
In short: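 HIV-1 infection of C8166 cells, with protection measured as inhibition of virus-induced cytopathic effects and reported as EC50. Cytotoxicity in the same cells was determined in parallel. AZT served as positive control.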

[3] = Selectivity index, Ratio of CC50 for human C8166 cells to EC50 for HIV1

| EC50 [2] [µM] | SMILES | CC50 [1] [µM] | Ratio [3] |
| --- | --- | --- | --- |
| 13.1 | C=CCc1cc(OC)c2c(c1)[C@H](CO)[C@@H](c1ccc(O)c(OC)c1)O2 | 38.1 | – |
| 3.86 | COc1cc2c(c(O)c1OC)-c1c(cc3c(c1OC)OCO3)[C@@H](O)[C@H](C)[C@H](C)C2 [BINANKADSURIN A] | 227 | – |
| 199 | COc1cc2c(c(O)c1OC)-c1c(cc(O)c(OC)c1OC)[C@@H](O)[C@H](C)[C@H](C)C2 [DEANGELOYLSCHISANTHERIN F] | 281 | – |
| 9.35 | COc1c2c(cc3c1-c1c(cc4c(c1OC)OCO4)[C@@H]1O[C@H]3[C@H](C)[C@@H]1C)OCO2 [EPOXIDESCHISANDRIN C] | 220 | – |
| 54.6 | COc1c2c(cc3c1-c1c(cc4c(c1OC)OCO4)[C@@H](O)[C@@H](C)[C@@H](C)C3)OCO2 [GOMISIN R] | 221 | – |
| > 200 | COc1cc2c(c(O)c1OC)-c1c(cc(OC)c(OC)c1OC)[C@@H](OC(C)=O)[C@H](C)[C@H](C)[C@@H]2O [KADANGUSTIN A] | > 200 | – |
| 150 | COc1c2c(cc3c1-c1c(cc4c(c1OC)OCO4)[C@@H](OC(C)=O)[C@H](C)[C@H](C)[C@@H]3O)OCO2 [KADANGUSTIN B] | > 200 | – |
| 38.3 | COc1cc2c(c(O)c1OC)-c1c(cc(OC)c(OC)c1OC)[C@@H](OC(C)=O)[C@H](C)[C@](C)(O)[C@@H]2OC(=O)/C=C/c1ccccc1 [KADANGUSTIN C] | 190 | – |
| 25.4 | COc1cc2c(c(O)c1OC)-c1c(cc(OC)c(OC)c1OC)[C@@H](OC(C)=O)[C@H](C)[C@H](C)[C@@H]2OC(=O)/C=C/c1ccccc1 [KADANGUSTIN D] | 97.5 | – |
| 60.8 | COc1cc2c(c(O)c1OC)-c1c(cc(OC)c(OC)c1OC)[C@@H](OC(C)=O)[C@H](C)[C@H](C)[C@@H]2OC(=O)c1ccccc1 [KADANGUSTIN E] | 138 | – |
| 72.6 | C/C=C(/C)C(=O)O[C@@H]1c2cc(OC)c(OC)c(O)c2-c2c(cc(OC)c(OC)c2OC)[C@@H](OC(C)=O)[C@H](C)[C@@H]1C [KADANGUSTIN F] | 160 | – |
| 25.7 | C/C=C(\C)C(=O)O[C@@H]1c2cc(OC)c(OC)c(O)c2-c2c(cc(OC)c(OC)c2OC)[C@@H](OC(C)=O)[C@H](C)[C@@H]1C [KADANGUSTIN G] | 72.2 | – |
| 27 | COc1ccc(CC(C)C(C)C(O)c2cc(O)c(OC)c(OC)c2)cc1OC (centres undefined) [KADANGUSTIN H] | 30.7 | – |
| 21.5 | COc1cc(C(O)C(C)C(C)Cc2cc(OC)c3c(c2)OCO3)cc(O)c1OC (centres undefined) [KADANGUSTIN I] | 35.1 | – |
| 44.7 | COc1ccc(C(c2ccc(OC)c(OC)c2)C(C)C(C)CO)cc1OC (centres undefined) [KADANGUSTIN J] | 247 | – |
| 26.2 | COc1cc2c(c(OC)c1OC)-c1c(cc3c(c1OC)OCO3)[C@H]1O[C@@H]2[C@@H](C)[C@H]1C [KADSULIGNAN L] | 361 | – |
| 43.6 | COc1cc2c(c(OC)c1OC)-c1c(cc(OC)c(OC)c1OC)[C@@H]1O[C@H]2[C@H](C)[C@@H]1C [KADSULIGNAN N] | 382 | – |
| 168 | C/C=C(/C)C(=O)O[C@@H]1c2cc(OC)c(OC)c(OC)c2-c2c(cc3c(c2OC)OCO3)[C@@H](OC(C)=O)[C@H](C)[C@]1(C)O [KADSURARIN] | > 200 | – |
| 15.6 | COc1cc(C[C@@H](C)[C@@H](C)Cc2ccc(O)c(OC)c2)ccc1O [MESODIHYDROGUAIARETIC ACID] | 49.1 | – |
| 40.9 | COc1ccc([C@H]2Oc3c(OC)cc(C=O)cc3[C@@H]2C)cc1O [PERSEAL F] | 270 | – |
| 95.2 | C/C=C(/C)C(=O)Oc1c(OC)c(OC)cc2c1-c1c(cc(O)c(OC)c1OC)[C@@H](O)[C@H](C)[C@H](C)C2 [SCHISANTHERIN F] | > 200 | – |
| 138 | C/C=C(/C)C(=O)O[C@@H]1c2cc3c(c(OC)c2-c2c(cc4c(c2OC)OCO4)[C@@H](O)[C@H](C)[C@@H]1C)OCO3 [SCHISANTHERIN L] | > 200 | – |
| 156 | COc1c2c(cc3c1-c1c(cc4c(c1OC)OCO4)[C@@H](O)[C@@H](C)[C@@H](C)[C@@H]3O)OCO2 [SCHISANTHERIN P] | > 200 | – |
| 45.9 | COc1c2c(cc3c1-c1c(cc4c(c1OC)OCO4)[C@@H](O)[C@H](C)[C@H](C)C3=O)OCO2 [SCHISANTHERIN Q] | 212 | 4.61 |
